S100A4 MyoIIA: S100A4-myosin IIA interaction inhibition; P26447; S100A4/TAMRA-MyoIIA peptide fluorescence polarization; inhibition, % at 10.7 µM; actives 0.14% (n = 360,000); AID 652163;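 active means mean inhibition of at least 70% across replicates, with every replicate also reaching that level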
Target sequence (P26447 whole entry, looked up): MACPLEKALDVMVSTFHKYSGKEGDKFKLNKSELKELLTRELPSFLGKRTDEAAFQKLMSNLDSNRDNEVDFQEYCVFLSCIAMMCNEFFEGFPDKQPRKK
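Material: S100A4 monomer protein / Buffer or medium: 50 mM HEPES pH 7.2, 10 mM CaCl2, 100 mM KCl / Times: 5 min incubation before reading / Benchmarks: neutral control DMSO, positive control TFP / Reagent: labelled myosin peptide probe, 5 nM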
dFosB act-1: enhances mouse delta FosB homodimer DNA binding | P13346 | purified delta FosB, TAMRA-CDK5 oligo fluorescence polarization; percent of positive-control signal above neutral wells | activation, % at 25 µM | actives 0.99% (n = 340,000);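 active means mean activation above about 17%, with every replicate also reaching it, limit read from the data, passing the limit was not always enough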
Target sequence (P13346 whole entry, looked up): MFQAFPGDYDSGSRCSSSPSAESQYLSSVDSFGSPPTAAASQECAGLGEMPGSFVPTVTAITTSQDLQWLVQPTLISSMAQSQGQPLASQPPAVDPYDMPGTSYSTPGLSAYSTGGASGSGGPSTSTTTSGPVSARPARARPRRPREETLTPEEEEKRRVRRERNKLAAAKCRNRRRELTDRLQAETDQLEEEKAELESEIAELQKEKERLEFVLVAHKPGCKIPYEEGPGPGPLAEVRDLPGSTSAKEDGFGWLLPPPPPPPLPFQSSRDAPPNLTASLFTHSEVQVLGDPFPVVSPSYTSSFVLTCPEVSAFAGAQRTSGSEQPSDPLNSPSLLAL
FGF22 binding: shifts melting point of recombinant human FGF22. AID 651658. actives 1.5% (n = 340,000). recombinant FGF22 thermal shift, SYPRO orange fluorescence; percent of sucrose octasulfate shift, DMSO zero. activity (Tm shift, normalised), % at 9.99 µM. Q9HCT0;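 active means mean Tm shift, scaled 0 neutral to 100 positive control, at about 1.3% or above, every replicate too, limit read from the data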
Target sequence (Q9HCT0 whole entry, looked up): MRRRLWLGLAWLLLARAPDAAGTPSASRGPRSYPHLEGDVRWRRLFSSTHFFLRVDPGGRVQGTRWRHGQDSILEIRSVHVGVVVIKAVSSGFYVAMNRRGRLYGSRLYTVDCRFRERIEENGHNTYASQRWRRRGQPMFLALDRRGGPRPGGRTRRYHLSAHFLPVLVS
F508del corr: CFTR F508del correction in bronchial cells | activity (quench increase), % at 7.58 µM | AID 720511 | actives 0.36% (n = 350,000) | CFBE cells, YFP halide quenching; stimulated with forskolin plus potentiator P3; % fluorescence drop versus neutral controls;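 active means mean added fluorescence quench of at least 8% versus neutral control, with both replicates also reaching 8%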;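 further: cells transiently co-express mutant CFTR-F508del with the halide-sensitive YFP; corrector assay measuring rescue of mutant channel to the surface after 24 h compound exposure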
dFosB act-2: delta FosB (mouse) homodimer activation | purified delta FosB, TAMRA-CDK5 oligo fluorescence polarization; normalised: neutral wells 0, positive control 100 | shares compounds with dFosB act-1 | activation, % at 24.9 µM | 2,400 tested, under 10 active;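 active means highest replicate activation at or above 34% and every replicate reaching that threshold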;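 further: higher polarization means more probe DNA bound by delta FosB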
A number is an active result; 0 = inactive; - = no result given; ! = not confirmed by another sample. Shown are actives, neighbours in structure and some others; about 2.2% of the full set was active somewhere.

SMILES	S100A4 MyoIIA	dFosB act-1	FGF22 binding	F508del corr	dFosB act-2
COc1ccc(Cl)cc1NC(=O)c1nnn(CC(=O)Nc2cc(C)cc(C)c2)c1N	0	103	0	0	0
COc1cccc(S(=O)(=O)N(C)C[C@@H]2Oc3cc(C4=CCCC4)ccc3S(=O)(=O)N([C@@H](C)CO)C[C@@H]2C)c1	0	-	0	0	-
CC(=O)Nc1ccc(Sc2ncccc2C(=O)Nc2ccc(OC(F)(F)F)cc2)cn1	0	51	0	0	0
CCOc1ccc(-c2nnn(CC(=O)Nc3cccc(OC)c3)n2)cc1OCC	-	19	-	-	0
CCOc1cccc(-c2cc(N3CCN(CCO)CC3)n3nccc3n2)c1	0	-	0	0	-
O=C(NCCSc1c[nH]c2ccccc12)c1ccc(Br)o1	0	0	0	0	-
Cc1cc(C)c(C#N)c(SCC(=O)Nc2nnc(-c3ccccc3)s2)n1	-	39	-	-	0
CN(C)CCN(C(=O)c1ccc(C(=O)c2ccccc2)cc1)c1nc2cc3c(cc2s1)OCCO3	0	24	0	0	0
CC(=O)Nc1ccc(NC(=O)c2ccc(-c3ccc([N+](=O)[O-])cc3)o2)cc1	0	29	0	0	0
Cc1ccc2cc3cc(C(=O)NCc4ccc5c(c4)OCO5)oc3nc2c1	-	56	-	-	0
O=S(=O)(c1ccc(Cl)cc1)N1CCc2ccccc21	0	18	0	0	0
COc1ccc2[nH]c3nc(SCc4nnc(-c5ccccc5)o4)nnc3c2c1	-	19	-	-	0
COCC(=O)Nc1ccc2c(c1)OC[C@H](C)N(Cc1cccc(F)c1)C[C@@H](C)[C@H](OC)CN(C)C2=O	0	-	0	0	-
C[C@@H]1CN([C@H](C)CO)C(=O)c2cc(C3=CCCCC3)cnc2O[C@H]1CN(C)Cc1ccccc1	0	-	0	0	-
C[C@H]1CCCCO[C@@H](CN(C)CC2CCCCC2)[C@@H](C)CN([C@@H](C)CO)C(=O)c2cc(NS(=O)(=O)c3ccc(F)cc3)ccc2O1	0	-	0	0	-
COc1ccc(CCNC(=S)Nc2ccc(OC)cc2)cc1	-	0	-	-	-
C=CCNc1nc(NCc2ccccc2)c(C#N)c2c1CN(C)CC2	-	0	-	-	-
CO[C@H]1CN(C)C(=O)c2cc(NC(C)=O)ccc2OC[C@@H](C)N(C(=O)C2CCOCC2)C[C@H]1C	0	-	0	0	-
CN1CCN(Cc2nc3ccccc3c(=O)n2Cc2nc(-c3ccc4ccccc4c3)cs2)CC1	0	27.1!	0	0	0
C/C(=N\NC(=O)CSc1nc2ccccc2o1)c1cccc(O)c1	0	24.8	0	0	0
O=[N+]([O-])c1ccc(/C=N/Nc2ccnc3cc(Cl)ccc23)o1	0	0	0	0	-
CC(=O)c1sc(NC(=O)c2ccc(F)c(F)c2)nc1C	-	28.4	-	-	0
NC(=O)Cn1cc(/C=N/NC(=O)c2ccc(Cn3cc(Cl)cn3)o2)c(-c2ccccc2)n1	0	36.3	0	0	0
CCOC(=O)c1sc(NC(=O)Nc2ccc(Cl)cc2)cc1C	-	24.1	-	-	0
O=C(CCn1c(=S)[nH]c2ccccc2c1=O)Nc1cccc(Cl)c1	0	47	0	0	0
SMILES	S100A4 MyoIIA	dFosB act-1	FGF22 binding	F508del corr	dFosB act-2
O=C(CCc1nc2ccccc2c(=O)[nH]1)Nc1nnc(SCc2ccc(F)cc2)s1	0	90	0	0	0
C[C@H]1CN([C@@H](C)CO)C(=O)c2cc(NC(=O)CCC(F)(F)F)ccc2O[C@@H]1CN(C)C	0	-	0	0	-
Cc1ccccc1COc1cccc(/C=N/NC(=O)c2nnn(-c3nonc3N)c2C)c1	0	24	0	0	0
O=c1c2ccccc2c2ccccc2c(=O)n1Cc1ccc2c(c1)OCO2	0	-	0	0	-
CO[C@@H]1CN(C)C(=O)c2ccc(NC(=O)NC3CCCCC3)cc2OC[C@@H](C)N(CCc2ccccc2)C[C@H]1C	0	-	0	0	-
Cc1cccc(NC(=O)Nc2ccc(C)cc2Br)c1	-	20.4	-	-	0
CN(C)CCN(C(=O)c1ccc(S(=O)(=O)N(C)c2ccccc2)cc1)c1nc2ccc(Cl)cc2s1	0	28	0	0	0
COc1ccc(OCC(=O)NNC(=O)Nc2cccc(Cl)c2)cc1	0	0	0	0	-
O=C(Nc1ccc2c(c1)C(=O)NC2=O)c1ccc(Cl)s1	0	54	0	0	0
O=[N+]([O-])c1ccccc1/C=C/C=N/n1c(-c2cc(-c3ccccc3)n[nH]2)n[nH]c1=S	0	54	0	0	0
CNC[C@@H]1Oc2ccc(NC(=O)C3CC3)cc2CC(=O)N([C@@H](C)CO)C[C@@H]1C	-	-	-	0	-
CC(C)(C)NC(=O)NC(=O)CN1CCN(Cc2ccccc2)CC1	0	0	0	0	-
O=C(Nc1ccccc1C(=O)NC(Cc1ccccc1)C(=O)NC1CCCCC1)c1ccccc1 (configuration not stated)	-	20.5	-	-	0
C[C@H]1CN([C@@H](C)CO)C(=O)c2cccc(NS(=O)(=O)c3cccs3)c2O[C@@H]1CN(C)Cc1ccc(-c2ccccc2)cc1	0	-	0	0	-
COc1ccc(OCc2nnc(NC(=O)Nc3ccc(F)cc3)s2)cc1	-	73	-	-	0
O=C(CSCc1ccc(Cl)cc1)N/N=C/c1c(Cl)cccc1Cl	0	26.9	0	0	0
N#C/C(=C\c1cn(Cc2ccccc2F)c2ccccc12)C(=O)NCc1ccco1	-	24	-	-	0
COc1ccc(Cl)cc1NC(=O)c1nnn(CC(=O)Nc2ccc(OC)c(OC)c2)c1N	0	94	0	0	0
CN(C)/C=N/c1nc2nccc(-c3ccc(F)cc3)n2n1	0	0	0	0	-
CC(C)CC#Cc1ccc2c(c1)O[C@@H](CN(C)S(=O)(=O)c1cccc(F)c1)[C@@H](C)CN([C@H](C)CO)S2(=O)=O	0	-	0	0	-
COCC(=O)N(C)C[C@@H]1Oc2ncc(C#C[C@@H](C)O)cc2C(=O)N([C@@H](C)CO)C[C@@H]1C	0	-	0	0	-
O=C(C[C@@H]1CC[C@@H]2[C@H](COC[C@H](O)CN2S(=O)(=O)c2cccc(Cl)c2)O1)Nc1ccc(-c2ccccc2)cc1	0	-	0	0	-
O=C(C[C@@H]1C[C@H]2c3cc(NC(=O)Nc4ccc(C(F)(F)F)cc4)ccc3O[C@H]2[C@@H](CO)O1)NCc1cccnc1	0	-	0	0	-
CN1/C(=C\C(=O)c2ccco2)C(C)(C)c2ccccc21	0	23.8	0	0	0
C[C@H](CO)N1C[C@H](C)[C@H](CN(C)C(=O)Nc2cccc3ccccc23)Oc2c(NS(=O)(=O)c3cn(C)cn3)cccc2C1=O	0	-	0	0	-
O=C(Nc1ccc(OC(=O)c2ccccc2)c(-c2nc3ccccc3s2)c1)c1ccccc1	-	18	-	-	0
CN1C(=O)c2cc(NC(=O)Cc3cccs3)ccc2OC[C@@H]2O[C@@H](CC(=O)N[C@H]3CCN(Cc4ccccc4)C3)CC[C@H]21	0	-	0	-	-
CN(C)CCCNc1ncnc2sc(-c3ccccc3)cc12	0	27.2	0	0	0
C[C@@H]1CN([C@@H](C)CO)S(=O)(=O)c2ccc(Br)cc2O[C@@H]1CN(C)Cc1ccc(C(=O)O)cc1	0	-	0	0	-
COc1ccc(-c2cc3c(=O)n(CC(=O)Nc4ccc(Cl)cc4)ncn3n2)cc1	0	31	0	0	0

Screening results: PubChem, Broad Institute
